The target in data set [1] is T1, UDP-glucuronosyltransferase 1A1 (Homo sapiens, UniProt P22309).
T1 sequence (P22309 whole entry): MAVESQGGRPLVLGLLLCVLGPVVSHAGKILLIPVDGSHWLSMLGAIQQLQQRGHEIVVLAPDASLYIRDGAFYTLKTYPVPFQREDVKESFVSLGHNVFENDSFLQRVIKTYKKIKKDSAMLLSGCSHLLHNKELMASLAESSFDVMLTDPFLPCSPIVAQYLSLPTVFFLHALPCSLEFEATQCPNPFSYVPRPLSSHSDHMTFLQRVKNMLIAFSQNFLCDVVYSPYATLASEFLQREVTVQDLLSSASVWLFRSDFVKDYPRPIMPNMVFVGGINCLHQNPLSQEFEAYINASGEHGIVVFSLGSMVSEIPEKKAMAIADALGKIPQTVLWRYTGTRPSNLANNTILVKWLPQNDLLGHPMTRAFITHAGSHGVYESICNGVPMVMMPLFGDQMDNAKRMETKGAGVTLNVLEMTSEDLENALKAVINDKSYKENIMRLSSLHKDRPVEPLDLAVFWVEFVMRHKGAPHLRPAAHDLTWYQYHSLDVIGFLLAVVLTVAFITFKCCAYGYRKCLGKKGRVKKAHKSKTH
In words: Activity of human UGT1A1 expressed in microsomes isolated from baculovirus infected insect cell assessed as enzyme-mediated 2-mercapto-3-(4-((6-methoxy-1-methyl-1H-benzo[d]imidazol-2-yl)methoxy)phenyl)propanoic acid formation at 20 uM after 4 hrs by radio-HPLC/LC-MS/MS analysis in presence of UDPGA. The data set is classed as ADME. In a few lines: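 Alamethicin (50 μg/mg protein, 15 min on ice) pretreated expressed human UGT microsomes (1 mg/ml protein) from baculovirus-infected insect cells. Incubation with [¹⁴C]rivoglitazone (20 μM) in 100 mM Tris-HCl (pH 7.5) with 10 mM MgCl₂, started by 5 mM UDPGA, 4 h at 37°C with shaking. UGT insect-cell control supersomes were run alongside. Acetonitrile stop, concentrated supernatant analysed by radio-HPLC, LC-MS and LC-MS/MS.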

Data set [2] is described as follows: Drug metabolism in human hepatocytes assessed as formation of 2-mercapto-3-(4-((6-methoxy-1-methyl-1H-benzo[d]imidazol-2-yl)methoxy)phenyl)propanamide at 30 uM after 3 hrs by radio-HPLC/LC-MS/MS analysis in presence of NADPH-generating system and NADPH-generating system/SAM. Type of data set: ADME, cell-based, Hepatocyte.
Data set [3] deals with T2, Cytochrome P450 2C19 (Homo sapiens, UniProt P33261). Put plainly: Activity of human CYP2C19 expressed in microsomes isolated from baculovirus infected insect cell assessed as enzyme-mediated 3-(4-((6-methoxy-1-methyl-1H-benzo[d]imidazol-2-yl)methoxy)phenyl)-2-(methylsulfinyl)propanamide formation at 20 uM after 2 hrs by radio-HPLC/LC-MS/MS analysis in presence of NADPH-generating system/SAM. The data set is classed as ADME.

Data set [4] addresses T3, UDP-glucuronosyltransferase 1A8 (Homo sapiens, UniProt Q9HAW9).
T3 sequence (Q9HAW9 whole entry): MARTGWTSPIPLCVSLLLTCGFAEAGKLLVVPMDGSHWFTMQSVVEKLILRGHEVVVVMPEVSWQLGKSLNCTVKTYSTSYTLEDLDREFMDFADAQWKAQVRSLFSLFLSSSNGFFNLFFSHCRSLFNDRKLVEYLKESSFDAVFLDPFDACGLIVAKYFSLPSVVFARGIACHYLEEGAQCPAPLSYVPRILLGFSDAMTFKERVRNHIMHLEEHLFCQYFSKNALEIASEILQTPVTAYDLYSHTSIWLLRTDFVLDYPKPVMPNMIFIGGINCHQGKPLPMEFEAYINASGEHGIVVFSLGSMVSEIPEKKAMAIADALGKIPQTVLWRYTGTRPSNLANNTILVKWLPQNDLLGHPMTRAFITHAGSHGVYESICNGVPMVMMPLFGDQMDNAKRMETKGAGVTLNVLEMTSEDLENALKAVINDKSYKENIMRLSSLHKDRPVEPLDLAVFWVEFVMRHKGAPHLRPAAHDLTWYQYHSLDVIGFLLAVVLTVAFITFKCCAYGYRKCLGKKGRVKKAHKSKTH
Put plainly: Activity of human UGT1A8 expressed in microsomes isolated from baculovirus infected insect cell assessed as enzyme-mediated (2S,3S,4S,5R,6R)-3,4,5-trihydroxy-6-(5-(4-((6-methoxy-1-methyl-1H-benzo[d]imidazol-2-yl)methoxy)benzyl)-2,4-dioxothiazolidin-3-yl)tetrahydro-2H-pyran-2-carboxylic acid formation at 20 uM after 4 hrs by radio-HPLC/LC-MS/MS analysis in presence of UDPGA. The data set is classed as ADME.

In data set [5] the target is T2, Cytochrome P450 2C19. In words: Activity of human CYP2C19 expressed in microsomes isolated from baculovirus infected insect cell assessed as enzyme-mediated 2-amino-3-((1-carboxy-2-(4-((6-methoxy-1-methyl-1H-benzo[d]imidazol-2-yl)methoxy)phenyl)ethyl)disulfanyl)propanoic acid formation at 20 uM after 2 hrs by radio-HPLC/LC-MS/MS analysis. Type of data set: ADME. The method, boiled down: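 Baculovirus/insect-cell microsomes expressing single human CYPs, 1 mg/ml protein, with 50 mM potassium phosphate (pH 7.4) or 100 mM Tris-HCl (pH 7.5). NADPH-generating system: 2 mM NADP⁺, 20 mM glucose 6-phosphate, 2 units/ml G6PDH, 10 mM MgCl₂. [¹⁴C]rivoglitazone at 20 μM, 2 h at 37°C with shaking. Control used insect-cell control supersomes. Stopped with acetonitrile; supernatant concentrated under nitrogen; metabolites analysed by radio-HPLC, LC-MS and LC-MS/MS.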

For the next data set, the target named is Cytochrome P450 3A5 (Homo sapiens, UniProt P20815). Put plainly: Activity of human CYP3A5 expressed in microsomes isolated from baculovirus infected insect cell assessed as enzyme-mediated compound formation treated with [14C]-rivoglitazone at 20 uM after 2 hrs by radio-HPLC/LC-MS/MS analysis in presence of NADPH-generating system. Type of data set: ADME. In a few lines: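 cDNA-expressed human CYP3A5 in baculovirus-insect-cell microsomes (1 mg/ml protein) was incubated with [¹⁴C]rivoglitazone (20 μM) in 50 mM potassium phosphate (pH 7.4) or 100 mM Tris-HCl (pH 7.5). NADPH-generating system: 2 mM NADP⁺, 20 mM glucose 6-phosphate, 2 units/ml G6PDH, 10 mM MgCl₂. Incubation ran 2 h at 37°C with shaking; insect-cell control supersomes served as control. Acetonitrile stop, supernatant concentrated, then radio-HPLC, LC-MS and LC-MS/MS.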

Structures are written as SMILES.

T2 sequence (P33261 whole entry): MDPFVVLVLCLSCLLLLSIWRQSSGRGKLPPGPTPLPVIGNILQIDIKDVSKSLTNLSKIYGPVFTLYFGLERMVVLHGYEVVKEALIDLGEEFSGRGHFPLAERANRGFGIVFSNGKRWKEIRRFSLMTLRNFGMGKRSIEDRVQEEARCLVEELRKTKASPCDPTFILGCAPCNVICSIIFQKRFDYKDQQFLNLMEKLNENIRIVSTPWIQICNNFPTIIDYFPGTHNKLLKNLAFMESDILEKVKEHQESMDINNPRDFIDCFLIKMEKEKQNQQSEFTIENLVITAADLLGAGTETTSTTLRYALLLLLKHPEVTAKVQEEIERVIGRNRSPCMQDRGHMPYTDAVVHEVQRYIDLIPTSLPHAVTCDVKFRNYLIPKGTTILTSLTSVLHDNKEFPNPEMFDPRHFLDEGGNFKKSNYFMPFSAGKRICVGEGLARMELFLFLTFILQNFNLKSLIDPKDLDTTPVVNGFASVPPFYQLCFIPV
Chain of Cytochrome P450 3A5 (P20815 whole entry): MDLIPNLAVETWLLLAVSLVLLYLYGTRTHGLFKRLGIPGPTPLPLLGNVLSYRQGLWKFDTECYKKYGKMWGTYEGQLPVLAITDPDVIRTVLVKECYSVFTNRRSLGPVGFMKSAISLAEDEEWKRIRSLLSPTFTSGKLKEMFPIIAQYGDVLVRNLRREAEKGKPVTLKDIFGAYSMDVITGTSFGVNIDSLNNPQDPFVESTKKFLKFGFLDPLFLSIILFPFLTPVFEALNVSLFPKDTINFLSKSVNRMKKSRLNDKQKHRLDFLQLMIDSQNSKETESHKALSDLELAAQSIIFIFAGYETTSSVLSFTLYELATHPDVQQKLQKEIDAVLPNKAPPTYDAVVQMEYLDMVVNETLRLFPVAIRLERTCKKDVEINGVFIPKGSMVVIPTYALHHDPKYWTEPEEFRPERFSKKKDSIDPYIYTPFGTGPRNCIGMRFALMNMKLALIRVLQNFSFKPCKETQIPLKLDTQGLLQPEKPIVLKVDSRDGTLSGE

Regarding `COc1ccc2nc(COc3ccc(C[14CH]4SC(=O)NC4=O)cc3)n(C)c2c1.Cl` (racemic), the Drug metabolism entry (in data set [1]; in data set [2]; on Cytochrome P450 2C19 [3]; in data set [4]; on Cytochrome P450 2C19 [5]) was “metabolite_not_detected” throughout.
With `COc1ccc2nc(COc3ccc(CC(S)C(=O)O)cc3)n(C)c2c1` (stereo unspecified), the Drug metabolism entry on Cytochrome P450 3A5 is “metabolite_detected”.

For the origin of these results see ChEMBL document CHEMBL3526048, “In vitro metabolism of rivoglitazone, a novel peroxisome proliferator-activated receptor γ agonist, in rat, monkey, and human liver microsomes and freshly isolated hepatocytes” (Drug Metab Dispos, 2011).
